{"data": "Published values of several laboratories", "cell line": "SK-MEL-2", "observed": "cell growth or viability", "note": "Protocols differ between the studies behind these lines."}
{"Compound": "O=C1NC(=NCc2cccs2)S/C1=C\\c1ccc2ncccc2c1", "measurement": "IC50", "result": "> 10 µM"}
{"Compound": "COc1ccc(-c2ccc(-c3ccc(C(=N)N)nc3)s2)cc1Cl", "test": "SRB", "measurement": "GI50", "result": "2.15 µM"}
{"Compound": "COc1cccc(Oc2ccccc2NC(=O)CNC(=O)c2cccc3ccccc23)c1", "test": "SRB", "conditions": "48 h", "measurement": "GI50", "result": "0.182 µM"}
{"Compound": "COc1ccc(C(=O)/C=C/c2ccccc2Br)cc1S(N)(=O)=O", "test": "SRB", "conditions": "48 h", "measurement": "GI50", "result": "14.5 µM"}
{"Compound": "O=C(c1c(F)ccc(NS(=O)(=O)N2CC[C@@H](F)C2)c1F)c1c[nH]c2ncc(-c3cnc(C4CC4)nc3)cc12", "test": "ATP luminescence", "conditions": "72 h", "measurement": "IC50", "result": "> 20 µM"}
{"Compound": "O=C1NCCc2[nH]c(-c3ccncc3)cc21", "measurement": "IC50", "result": "> 10 µM"}
{"Compound": "COc1ccc(C(=O)/C=C/c2ccc(Cl)c(Cl)c2)cc1S(N)(=O)=O", "test": "SRB", "conditions": "48 h", "measurement": "GI50", "result": "5.6 µM"}
{"Compound": "COc1ccc(-c2ccc(-c3ccc(C(=N)N)nc3)s2)cc1", "test": "SRB", "measurement": "GI50", "result": "2.05 µM"}
